Assay results as given in ChEMBL document CHEMBL1144038, “Fluorinated methylenecyclopropane analogues of nucleosides. Synthesis and antiviral activity of (Z)- and (E)-9-{[(2-fluoromethyl-2-hydroxymethyl)-cyclopropylidene]methyl}adenine and -guanine” (Bioorg Med Chem, 2008).
pEC50: −log10 of the molar value. Calls of active or inactive are those of the source. The calls are words filed in the database; no cut-off is given here.

How the values were obtained:
Human betaherpesvirus 5 [1] = experiment: Antiviral activity against Human cytomegalovirus Towne infected in HFF cells by plaque reduction assay; type: functional, organism-based; conditions: Human betaherpesvirus 5, Towne
[2] = Cytotoxicity against HFF cells; type: cell-based; conditions: human
[3] = Cytotoxicity against human akata cells by DNA hybridization assay; type: cell-based
Method in brief: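 Latently infected Akata cells grown in RPMI 1640 with 10% fetal bovine serum, L-glutamine, penicillin and gentamicin at 37 °C in humidified 5% CO2.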

Human gammaherpesvirus 4 [4] = experiment: Antiviral activity against Epstein-Barr virus infected in human akata cells; type: functional, organism-based; conditions: human gammaherpesvirus 4, Akata
Method in brief: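 Akata cells kept in RPMI 1640 with 10% fetal bovine serum, L-glutamine, penicillin and gentamicin at 37 °C, 5% CO2. Lytic infection induced in latently infected cells with F(ab')2 goat anti-human IgG. Total DNA purified; EBV genome copies quantified by real-time TaqMan PCR (900 nM primers, 200 nM probe).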

[5] = Cytotoxicity against human Daudi cells by DNA hybridization assay; type: cell-based
[6] = Selectivity index, ratio of CC50 for human Daudi cells to EC50 for Epstein-Barr virus; type: functional
Human gammaherpesvirus 4 [7] = experiment: Antiviral activity against Epstein-Barr virus infected in human H1 cells by DNA hybridization assay; type: functional, organism-based; conditions: human gammaherpesvirus 4, H1
Human gammaherpesvirus 4 [8] = experiment: Antiviral activity against Epstein-Barr virus infected in human daudi cells by viral capsid immunofluorescence ELISA; type: functional, organism-based; conditions: human gammaherpesvirus 4, Daudi
Human gammaherpesvirus 4 [9] = experiment: Antiviral activity against Epstein-Barr virus infected in human daudi cells by DNA hybridization assay; type: functional, organism-based; conditions: human gammaherpesvirus 4, Daudi
Hepatitis C virus = experiment: Antiviral activity against Hepatitis C virus infected in human Huh7 AVA5 cells by replicon assay; type: functional, organism-based, Hepacivirus hominis; conditions: Huh-7
Method in brief: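 HCV subgenomic CON1 genotype 1b replicon line AVA5 (Huh7), sub-confluent cultures. Compound added daily in fresh medium for 3 days. Assessed 24 h after last dose: intracellular HCV RNA by blot hybridization for EC50; cytotoxicity (CC50) by neutral red dye uptake.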

[10] = Cytotoxicity against human Huh7 AVA5 cells; type: cell-based, Huh-7
Method in brief: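 AVA5 replicon cells (Huh7 carrying subgenomic CON1 HCV, genotype 1b) kept as sub-confluent cultures. Compound given daily in fresh medium for 3 days. Viability was read by neutral red dye uptake 24 h after the last dose.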

Human betaherpesvirus 5 [11] = experiment: Antiviral activity against Human cytomegalovirus AD169 infected in HFF cells by plaque reduction assay; type: functional, organism-based
[12] = Selectivity index, ratio of CC50 for human akata cells to EC50 for Epstein-Barr virus; type: functional

| SMILES | CC50 [3] [µM] | pEC50 (Human gammaherpesvirus 4 [4]) | CC50 [5] [µM] | Selectivity index [6] | pEC50 (Human gammaherpesvirus 4 [9]) | further results |
| --- | --- | --- | --- | --- | --- | --- |
| Nc1nc2c(ncn2COC(CO)CO)c(=O)[nH]1 [GANCICLOVIR] |  |  |  |  |  | pEC50 (Human betaherpesvirus 5 [1]): 5.60; CC50 [2]: > 100 µM |
| Nc1ncnc2c1ncn2/C=C1\CC1(CO)CF (stereo not drawn) | 53.6 | 5.47 |  |  |  |  |
| Nc1ncnc2c1ncn2/C=C1\CC1(F)CO (stereo not drawn) |  |  | > 209 | >1.25 | 3.78 | pEC50 (Human gammaherpesvirus 4 [7]): 5.44; pEC50 (Human gammaherpesvirus 4 [8]): 5.64 |
| Nc1nc2c(ncn2/C=C2/CC2(F)CO)c(=O)[nH]1 (stereo not drawn) |  |  | > 199 | >24.9 | 5.10 |  |
| Nc1nc2c(ncn2COCCO)c(=O)[nH]1 [ACYCLOVIR] |  | 5.77 |  |  |  |  |
| Nc1ncnc2c1ncn2/C=C1/CC1(F)CO (stereo not drawn) |  |  | > 213 | >31.3 | 5.17 |  |
| Nc1nc2c(ncn2/C=C2/CC2(CO)CF)c(=O)[nH]1 (stereo not drawn) | 59.7 | 5.12 |  |  |  |  |
| Nc1ncnc2c1ncn2/C=C1/CC1(CO)CF (stereo not drawn) | 55.7 | 6.30 |  |  |  | pEC50 (Human betaherpesvirus 5 [1]): 4.34; pEC50 (Hepatitis C virus): 5.19; CC50 [10]: 11 µM; CC50 [2]: > 100 µM; Activity (Human betaherpesvirus 5 [11]): inactive |
| Nc1nc2c(ncn2/C=C2/CC2(CO)CO)c(=O)[nH]1 [FILOCICLOVIR] | > 100 |  |  |  |  | Selectivity index [12]: > 40 |
| Nc1nc2c(ncn2/C=C2\CC2(F)CO)c(=O)[nH]1 (stereo not drawn) |  |  | > 199 | >6.8 | 4.54 | pEC50 (Human gammaherpesvirus 4 [8]): > 6.49 |
| Nc1nc2c(ncn2/C=C2\CC2(CO)CF)c(=O)[nH]1 (stereo not drawn) | 64.1 | 5.49 |  |  |  |  |
